Activity calls are given as the source filed them. The rule behind the calls is not given here.
How the values were obtained:
NUGC-3 [1] = assay: Anticancer activity against human NUGC3 cells after 72 hrs by MTS/PMS assay; assay type: functional, cell-based; settings: NUGC-3, 72 h
Summary of the method: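 NUGC-3 gastric cancer cells seeded 4500/well, grown 24 h at 37 °C, 5% CO2, then exposed 72 h to a concentration series, duplicate wells per concentration, final DMSO ≤0.3%. Controls were actinomycin D 10 nM and 0.3% DMSO vehicle. Viability read colorimetrically by MTS/PMS. IC50 is the concentration giving 50% growth inhibition, reported as mean of triplicate wells from at least three experiments.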

NUGC-3 [2] = assay: Induction of apoptosis in human NUGC3 cells assessed as DNA fragmentation at 100 nM by ethidium bromide staining-based agarose gel electrophoresis; assay type: functional, cell-based
[3] = Inhibition of bovine brain tubulin polymerization by turbidity assay; design: species or system Bos taurus
Bos taurus [4] = organism: Bos taurus; assay: Displacement of [3H]colchicine from bovine brain tubulin at 25 uM after 1 hr by scintillation counting
Bos taurus [5] = organism: Bos taurus; assay: Displacement of [3H]colchicine from bovine brain tubulin after 1 hr by scintillation counting
MKN-45 [6] = assay: Ex vivo antiproliferative activity against human MKN45 cells xenografted in nude mouse assessed as BrdU incorporation into DNA at 10 ug/mL after 96 hrs by immunostaining; assay type: functional, cell-based
Summary of the method: (§1)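 MKN-45 or SW-480 cells (1 × 10^6) grown subcutaneously in nude mice to ~1 cm3; tumors cut into 1–2 mm pieces and histocultured on gelatin gels in MEM/DMEM with 10% FBS at 37 °C. After 3 days, exposed 96 h to 0.0001–10 μg/mL, then 40 μM BrdU for 48 h. Fixed, paraffin-sectioned, BrdU-immunostained with hematoxylin counterstain. Labeling index = BrdU-positive/total tumor cells; IC50 taken as concentration halving LI.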

SW480 [7] = assay: Ex vivo antiproliferative activity against human SW480 cells xenografted in nude mouse assessed as BrdU incorporation into DNA at 10 ug/mL after 96 hrs by immunostaining; assay type: functional, cell-based; summary of the method: as §1
MKN-45 [8] = assay: Ex vivo apoptotic activity in human MKN45 cells xenografted in nude mouse assessed as DNA fragmentation at 10 ug/mL after 96 hrs by immunostaining; assay type: functional, cell-based
MKN-45 [9] = assay: Ex vivo antiproliferative activity against human MKN45 cells xenografted in nude mouse assessed as drug concentration reducing 50% of BrdU labeling index after 96 hrs by immunostaining; assay type: functional, cell-based; settings: MKN-45, 96 h; summary of the method: as §1
P388 [10] = assay: Anticancer activity against mouse P388 cells xenografted in DBA/2J mouse assessed as increase in mouse life span at 200 mg/kg, po administered daily for 9 consecutive days; assay type: functional
Summary of the method: (§2)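 Female DBA/2J mice, 5 weeks old, each given 1 × 10^6 P388 cells iv. Oral dosing by gavage (0.1 mL) started one day after inoculation. Compound was dissolved in DMSO and diluted in 0.5% carboxymethyl cellulose (final DMSO <0.5%). Groups of 7–8 mice; vehicle-only controls. Survival checked twice daily. Result is percentage increase in median survival time relative to the control group.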

NUGC-3 [11] = assay: Induction of microtubule arrangement aberration in human NUGC3 cells assessed as appearance of tubulin at 1 uM after 16 hrs FITC analysis; assay type: functional, cell-based
Summary of the method: (§3)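 NUGC-3 cells exposed to 1 μM for 16 h, then fixed in 4% formaldehyde 10 min and blocked with BSA. Stained with monoclonal anti-β-tubulin (1:200, 4 °C overnight) followed by FITC anti-mouse IgG (1:300, 1 h), and for DNA with Hoechst 33258 (1 μg/mL in 0.1% Triton X-100, 5 min). Imaged by confocal laser-scanning microscopy. DMSO vehicle control included.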

NUGC-3 [12] = assay: Induction of apoptosis in human NUGC3 cells assessed as DNA fragmentation at 1 uM after 16 hrs by Hoechst 33258 staining-based confocal laser-scanning microscopy; assay type: functional, cell-based; summary of the method: as §3
MKN-45 [13] = assay: Ex vivo antiproliferative activity against human MKN45 cells xenografted in nude mouse assessed as BrdU incorporation into DNA after 96 hrs by immunostaining; assay type: functional, cell-based; summary of the method: as §1
SW480 [14] = assay: Ex vivo antiproliferative activity against human SW480 cells xenografted in nude mouse assessed as BrdU incorporation into DNA after 96 hrs by immunostaining; assay type: functional, cell-based; summary of the method: as §1
P388 [15] = assay: Anticancer activity against mouse P388 cells xenografted in po dosed DBA/2J mouse assessed as increase in mouse life span administered daily for 9 consecutive days; assay type: functional, organism-based
Summary of the method: (§4)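 Female DBA/2J mice, 5 weeks old, inoculated iv with 1 × 10^6 P388 cells each; dosing began one day later, 7–8 mice per group. Compound in DMSO diluted into 0.5% carboxymethyl cellulose (final DMSO <0.5%). Regimens: iv 2.5 or 7.5 (mg/kg)/day for 4 days; po gavage (0.1 mL) 25–200 (mg/kg)/day for 9 days. Vehicle-only controls. Survival checked twice daily; increase in life span computed from median survival time normalized to controls.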

P388 [16] = assay: Anticancer activity against mouse P388 cells xenografted in iv dosed DBA/2J mouse assessed as increase in mouse life span administered daily for 4 consecutive; assay type: functional, organism-based; summary of the method: as §4
Mus musculus [17] = assay: Toxicity in DBA/2J mouse xenografted with mouse P388 cells assessed as body weight loss at 25 to 200 mg/kg, po administered daily for 9 consecutive days; assay type: organism-based; design: dose 25-200 mg/kg, route oral; settings: in vivo
Mus musculus [18] = assay: Toxicity in DBA/2J mouse xenografted with mouse P388 cells assessed as body weight loss at 2.5 to 7.5 mg/kg, iv administered daily for 4 consecutive days; assay type: organism-based; design: dose 2.5-7.5 mg/kg, route intravenous; settings: in vivo
P388 [19] = assay: Anticancer activity against mouse P388 cells xenografted in DBA/2J mouse assessed as increase in mouse life span at 25 mg/kg, po administered daily for 9 consecutive days; assay type: functional; summary of the method: as §2
P388 [20] = assay: Anticancer activity against mouse P388 cells xenografted in DBA/2J mouse assessed as increase in mouse life span at 100 mg/kg, po administered daily for 9 consecutive days; assay type: functional; summary of the method: as §2
P388 [21] = assay: Anticancer activity against mouse P388 cells xenografted in DBA/2J mouse assessed as increase in mouse life span at 2.5 mg/kg, iv administered daily for 4 consecutive days; assay type: functional
Summary of the method: (§5)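 Female DBA/2J mice, 5 weeks old, each inoculated iv with 1 × 10^6 P388 cells (grown in RPMI 1640 with nonessential amino acids, 50 μM 2-mercaptoethanol, 10% FBS). Compound was given iv starting one day after inoculation. Groups of 7–8 mice plus vehicle controls, monitored twice daily. Percentage increase in life span calculated from median survival time, normalised to controls.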

P388 [22] = assay: Anticancer activity against mouse P388 cells xenografted in DBA/2J mouse assessed as increase in mouse life span at 7.5 mg/kg, iv administered daily for 4 consecutive days; assay type: functional; summary of the method: as §5

Compound COc1ccccc1-c1cn(/N=C/c2ccc(Cl)cc2)c(N)n1 has an IC50 (NUGC-3 [1]) of 5200 nM.
For Nc1nc(-c2cccs2)cn1/N=C/c1ccc(Cl)cc1, the IC50 (NUGC-3 [1]) was 80 nM.
Nc1nc(-c2ccc(-c3ccccc3)cc2)cn1/N=C/c1ccc(Cl)cc1 showed an IC50 (NUGC-3 [1]) greater than 10000 nM.
Compound COc1cc2c(c(OC)c1OC)-c1ccc(OC)c(=O)cc1[C@@H](NC(C)=O)CC2 [COLCHICINE] has an IC50 (NUGC-3 [1]) of 10 nM.
Nc1nc(-c2ccc(Cl)s2)cn1/N=C/c1ccc(Cl)cc1 showed an IC50 (NUGC-3 [1]) of 3280 nM.
For Nc1nc(-c2nccs2)cn1/N=C/c1ccc(Cl)cc1, the IC50 (NUGC-3 [1]) was 510 nM.
Compound Nc1nc(-c2ccccc2)cn1/N=C/c1ccccc1Cl has an IC50 (NUGC-3 [1]) of 3970 nM.
Nc1nc(-c2ccsc2)cn1/N=C/c1ccc(Cl)cc1 showed an IC50 (NUGC-3 [1]) of 50 nM.
Compound Nc1nc(-c2ccccc2)cn1/N=C/c1ccc(Br)cc1 has an IC50 (NUGC-3 [1]) of 580 nM.
In the case of Nc1nc(-c2ccccc2)cn1/N=C/c1ccc(Cl)c(Cl)c1, the IC50 (NUGC-3 [1]) is reported as 740 nM.
For Nc1nc(-c2ccccc2)cn1/N=C/c1ccnc2ccccc12, the IC50 (NUGC-3 [1]) was greater than 10000 nM.
With Nc1nc(-c2cccnc2)cn1/N=C/c1ccc(Cl)cc1 the IC50 (NUGC-3 [1]) was 230 nM, the Activity (NUGC-3 [2]) was “Active” and the IC50 [3] was 270 nM. The Activity (Bos taurus [4]) was “Active” and the Activity (Bos taurus [5]) was “Dose-dependent effect”.
In the case of Nc1nc(-c2ccccc2)cn1/N=C/c1ccc(F)cc1, the Activity (MKN-45 [6]) is reported as “Active”, the Activity (SW480 [7]) is reported as “Active” and the Activity (MKN-45 [8]) is reported as “Active”. The IC50 (MKN-45 [9]) was 34 µM, the Activity (P388 [10]) was 110% and the IC50 (NUGC-3 [1]) was 50 nM.
Nc1nc(-c2ccccc2)cn1/N=C/c1cccc(Cl)c1Cl gave an IC50 (NUGC-3 [1]) of 5120 nM.
Work on Nc1nc(-c2cccnc2)cn1/N=C/c1ccc(F)cc1 yielded an IC50 (NUGC-3 [1]) of 60 nM.
With Nc1nc(-c2ccccc2)cn1/N=C/c1ccc(Cl)cc1 the Activity (NUGC-3 [11]) was “Active”, the Activity (NUGC-3 [12]) was “Active” and the Activity (MKN-45 [13]) was “Dose-dependent effect”. The Activity (SW480 [14]) was “Dose-dependent effect”, the IC50 (MKN-45 [9]) was 13 µM and the Activity (P388 [15]) was “Dose-dependent effect”. For the same compound, the Activity (P388 [16]) was “Dose-dependent effect”, the Activity (Mus musculus [17]) was “Non-toxic” and the Activity (Mus musculus [18]) was “Non-toxic”. For the same compound, the Activity (P388 [19]) was 14%, the Activity (P388 [20]) was 71% and the Activity (P388 [10]) was 114%. For the same compound, the Activity (P388 [21]) was 17%, the IC50 (NUGC-3 [1]) was 60 nM and the Activity (NUGC-3 [2]) was “Active”. The IC50 [3] was 2650 nM, the Activity (Bos taurus [4]) was “Active” and the Activity (Bos taurus [5]) was “Dose-dependent effect”. The Activity (P388 [22]) was 100%.
In the case of Nc1nc(-c2ccccc2)cn1/N=C/c1ccccc1, the IC50 (NUGC-3 [1]) is reported as 840 nM.
Nc1nc(-c2ccccc2)cn1/N=C/c1ccc(C(F)(F)F)cc1 gave an IC50 (NUGC-3 [1]) of 5770 nM.
Work on Nc1nc(-c2ccccn2)cn1/N=C/c1ccc(Cl)cc1 yielded an IC50 (NUGC-3 [1]) of 310 nM.
For Cc1ccsc1/C=N/n1cc(-c2ccccc2)nc1N, the IC50 (NUGC-3 [1]) was 910 nM.
Work on Nc1nc(-c2ccccc2)c(-c2ccccc2)n1/N=C/c1ccc(Cl)cc1 yielded an IC50 (NUGC-3 [1]) greater than 10000 nM.
